# Experimental data gathered from unrelated publications.
# Compare with care: the assays were run in different laboratories.
# Target: Mitogen-activated protein kinase kinase kinase 9 (MAP3K9, Homo sapiens, UniProt P80192)
SMILES,assay,setting,measurement,value
NS(=O)(=O)c1ccc(CNc2nc(Nc3cccc(CN4CCOCC4)c3)ncc2Br)cc1,"enzyme activity, inhibitor, radiometric",1 µM,remaining activity,25%
c1ccc(CNc2nc(N3CCOc4ccccc43)nc3c2CCCC3)cc1,"target engagement in cells, inhibitor, chemoproteomics",20 mM,inhibition,3.8%
O=C(Nc1cnn(-c2csc(C(=O)NC3COC3)c2)c1)Nc1ccccc1Cl,"enzyme activity, inhibitor",5 µM,remaining activity,95.1%
O=C(NCCCNc1nc(Nc2cccc(NC(=O)N3CCCC3)c2)ncc1I)c1cccs1,"enzyme activity, inhibitor, radiometric",1 µM,remaining activity,4%
COc1cc(Nc2cnc(C#N)c(O[C@H](C)CN(C)C)n2)ncc1-c1cnn(C)c1,"enzyme activity, inhibitor, radiometric",1 µM,remaining activity,92%
c1cc(CN2CCOCC2)cc(Nc2ncc(C3CC3)c(NCCc3c[nH]cn3)n2)c1,"enzyme activity, inhibitor, radiometric",1 µM,remaining activity,7%
C[C@@H]1CN(c2cc(-c3nn(C)c4ccc(OC5(C)CC5)cc34)ncn2)C[C@H](C)O1,"cell-free assay, competition with immobilised ligand",1 µM,remaining binding,100%
Cc1ccc(Nc2nccc(N(C)c3ccc4c(C)n(C)nc4c3)n2)cc1S(N)(=O)=O,"enzyme activity, inhibitor",10 µM,inhibition,92%
c1cc(CN2CCOCC2)cc(Nc2nccc(NCCc3cnc[nH]3)n2)c1,"enzyme activity, inhibitor, radiometric",1 µM,remaining activity,73%
CCS(=O)(=O)c1cc2cc(C[C@](O)(CC(C)(C)c3ccc(F)cc3C(N)=O)C(F)(F)F)[nH]c2cn1,"cell-free assay, competition with immobilised ligand",1 µM,remaining binding,98%
Cc1nn(CC(F)(F)F)cc1Nc1ncc(C2CC2)c(NCCCNC(=O)C2CCC2)n1,"enzyme activity, inhibitor, radiometric",1 µM,remaining activity,78%
Cc1c[nH]c2nccc(Oc3c(F)cc(Nc4cc(Cl)nc(N)n4)cc3F)c12,"cell-free assay, competition with immobilised ligand",0.1 µM,remaining binding,89%
COc1cc2c(Nc3ccc(Br)cc3F)ncnc2cc1OCC1CCN(C)CC1,cell-free assay,0.5 µM,remaining signal,96.1%
CNC(=O)c1cc(Oc2ccc(NC(=O)Nc3ccc(Cl)c(C(F)(F)F)c3)cc2)ccn1,"enzyme activity, inhibitor",10 µM,inhibition,23%
CN(C)CC#Cc1ccc(OCCCc2sc(N3CCc4cccc(C(=O)Nc5nc6ccccc6s5)c4C3)nc2C(=O)O)c(F)c1,"cell-free assay, competition with immobilised ligand",1 µM,remaining binding,92%
CCCCNc1ncc2c(-c3ccc(F)cc3)nn(C[C@H]3CC[C@H](N)CC3)c2n1,"target engagement in cells, inhibitor, chemoproteomics",20 mM,inhibition,54.9%
Cc1nn(CC(F)(F)F)cc1Nc1ncc(Br)c(NCc2ccc(S(N)(=O)=O)cc2)n1,"enzyme activity, inhibitor, radiometric",1 µM,remaining activity,80%
c1ccc(N2CCN(Cc3nc4ccccc4[nH]3)CC2)nc1,"binding, competition with immobilised ligand",1 µM,remaining binding,100%
O=C1Nc2ccc(Cl)cc2C1=Cc1cc(Cl)c(O)c(Cl)c1,cell-free assay,0.5 µM,remaining signal,102%
CC(C)c1ccc(NC(=O)c2cccs2)c(-c2nc3ccccc3[nH]c2=O)c1,"enzyme activity, inhibitor",1 µM,activity vs control,92%
COc1cc2ncnc(Nc3ccc(Oc4ccccc4)c(C)c3C)c2cc1OC,"enzyme activity, inhibitor",1 µM,inhibition,1%
Cc1ccc(C(=O)NCc2ccsc2)cc1C#Cc1cn(C(C)C)c2ncnc(N)c12,"enzyme activity, inhibitor",1 µM,activity vs control,25%
O=C(NCCCNc1nc(Nc2cccc(NC(=O)N3CCCC3)c2)ncc1C1CC1)C1CCC1,"enzyme activity, inhibitor, radiometric",1 µM,remaining activity,31%
CNC(=O)Nc1ccc2c(c1)[C@@]1(CC2)OC(=O)N(CC(=O)N(Cc2ccc(F)cc2)[C@@H](C)C(F)(F)F)C1=O,"cell-free assay, competition with immobilised ligand",1 µM,remaining binding,100%
O=C(Nc1cccc(Nc2ncc(Br)c(NCCc3cnc[nH]3)n2)c1)N1CCCC1,"enzyme activity, inhibitor, radiometric",1 µM,remaining activity,5%
CCCOc1ccc([C@@H]2[C@@H](C(=O)O)[C@H](c3ccc4c(c3)OCO4)CN2CC(=O)Nc2c(CC)cccc2CC)cc1,"cell-free assay, competition with immobilised ligand",1 µM,remaining binding,93%
O=C1NC(=O)c2cc(Nc3ccc(F)cc3)c(Nc3ccc(F)cc3)cc21,cell-free assay,0.5 µM,remaining signal,102%
O=C(O)c1cc(-c2ccc(C3CCNCC3)cc2)c2ccc(-c3ccc(C(F)(F)F)cc3)cc2c1,"cell-free assay, competition with immobilised ligand",1 µM,remaining binding,100%
Nc1ncnc2occ(-c3ccc(NC(=O)Nc4cc(C(F)(F)F)ccc4F)cc3)c12,"cell-free assay, inhibitor",20 µM,remaining signal,2%
